From ChEMBL document CHEMBL3616437, “Thiazole compounds with activity against Cryptococcus gattii and Cryptococcus neoformans in vitro” (Eur J Med Chem, 2015)

Experiments:
[1] = system: Cryptococcus gattii species complex; assay: Antifungal activity against Cryptococcus gattii ICB181 assessed as reduction in cell viability at 26 uM after 6 to 72 hrs by MTT assay; format: functional, Cryptococcus bacillisporus
In short: (§1)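 Time-kill setup: colonies from two 48 h, 35°C SDA passages were suspended in saline to 70% transmittance at 530 nm. They were then diluted to 1-5 x10^3 cells/mL in RPMI with L-glutamine buffered to pH 7.0 with 0.165 M MOPS. Plates were incubated at 35°C for 0-72 h, then MTT (5.0 mg/mL) was added for 3 h. After isopropanol, absorbance was read at 490 nm. Drug-free controls were included, results were confirmed by SDA colony counts, and assays were run in triplicate.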

[2] = system: Cryptococcus gattii species complex; assay: Antifungal activity against Cryptococcus gattii 135L/03 assessed as reduction in cell viability at 26 uM after 6 to 72 hrs by MTT assay; format: functional, Cryptococcus bacillisporus; in short: as §1
Cryptococcus neoformans [3] = assay: Antifungal activity against Cryptococcus neoformans F10 assessed as reduction in cell viability at 26 uM after 6 to 72 hrs by MTT assay; format: functional; in short: as §1
Cryptococcus neoformans [4] = assay: Antifungal activity against Cryptococcus neoformans 96806 assessed as reduction in cell viability at 26 uM after 6 to 72 hrs by MTT assay; format: functional; in short: as §1
Cryptococcus neoformans [5] = assay: Antifungal activity against Cryptococcus neoformans 27JF assessed as reduction in cell viability at 26 uM after 6 to 72 hrs by MTT assay; format: functional; in short: as §1
[6] = system: Cryptococcus gattii species complex; assay: Antifungal activity against Cryptococcus gattii 547/OTTI-97-PI-10 assessed as reduction in cell viability at 26 uM after 6 to 72 hrs by MTT assay; format: functional, Cryptococcus bacillisporus; in short: as §1
[7] = system: Cryptococcus gattii species complex; assay: Antifungal activity against Cryptococcus gattii LMM818 assessed as reduction in cell viability at 26 uM after 6 to 72 hrs by MTT assay; format: functional, Cryptococcus bacillisporus; in short: as §1
Cryptococcus neoformans [8] = assay: Antifungal activity against Cryptococcus neoformans ATCC 62066 assessed as reduction in cell viability at 26 uM after 6 to 72 hrs by MTT assay; format: functional; in short: as §1
Cryptococcus neoformans [9] = assay: Antifungal activity against Cryptococcus neoformans ATCC 28957 assessed as reduction in cell viability at 26 uM after 6 to 72 hrs by MTT assay; format: functional; in short: as §1
Cryptococcus neoformans [10] = assay: Antifungal activity against Cryptococcus neoformans 5396 assessed as reduction in cell viability at 26 uM after 6 to 72 hrs by MTT assay; format: functional; in short: as §1
Cryptococcus neoformans [11] = assay: Antifungal activity against Cryptococcus neoformans 28JF assessed as reduction in cell viability at 26 uM after 6 to 72 hrs by MTT assay; format: functional; in short: as §1
[12] = system: Cryptococcus gattii species complex; assay: Antifungal activity against Cryptococcus gattii 196L/03 assessed as reduction in cell viability at 26 uM after 6 to 72 hrs by MTT assay; format: functional, Cryptococcus bacillisporus; in short: as §1
Cryptococcus neoformans [13] = assay: Antifungal activity against Cryptococcus neoformans ATCC 24067 assessed as reduction in cell viability at 1.9 uM after 6 to 72 hrs by MTT assay; format: functional
Cryptococcus neoformans [14] = assay: Antifungal activity against Cryptococcus neoformans ATCC 62066 assessed as reduction in cell viability at 1.9 uM after 6 to 72 hrs by MTT assay; format: functional
Cryptococcus neoformans [15] = assay: Antifungal activity against Cryptococcus neoformans LMM820 assessed as reduction in cell viability at 1.9 uM after 6 to 72 hrs by MTT assay; format: functional
Cryptococcus neoformans [16] = assay: Antifungal activity against Cryptococcus neoformans ATCC 28957 assessed as reduction in cell viability at 1.9 uM after 6 to 72 hrs by MTT assay; format: functional
Cryptococcus neoformans [17] = assay: Antifungal activity against Cryptococcus neoformans F10 assessed as reduction in cell viability at 1.9 uM after 6 to 72 hrs by MTT assay; format: functional
Cryptococcus neoformans [18] = assay: Antifungal activity against Cryptococcus neoformans WP assessed as reduction in cell viability at 1.9 uM after 6 to 72 hrs by MTT assay; format: functional
[19] = system: Cryptococcus gattii species complex; assay: Antifungal activity against Cryptococcus gattii 1913ER assessed as reduction in cell viability at 0.12 uM after 6 to 72 hrs by MTT assay; format: functional, Cryptococcus bacillisporus
Cryptococcus neoformans [20] = assay: Antifungal activity against Cryptococcus neoformans ATCC 28957 assessed as reduction in cell viability at 0.12 uM after 6 to 72 hrs by MTT assay; format: functional
Cryptococcus neoformans [21] = assay: Antifungal activity against Cryptococcus neoformans VM-MCMMPI assessed as reduction in cell viability at 0.12 uM after 6 to 72 hrs by MTT assay; format: functional
Cryptococcus neoformans [22] = assay: Antifungal activity against Cryptococcus neoformans CN31 assessed as reduction in cell viability at 0.12 uM after 6 to 72 hrs by MTT assay; format: functional
Cryptococcus neoformans [23] = assay: Antifungal activity against Cryptococcus neoformans 28JF assessed as reduction in cell viability at 0.12 uM after 6 to 72 hrs by MTT assay; format: functional
[24] = system: Cryptococcus gattii species complex; assay: Antifungal activity against Cryptococcus gattii L24/01 assessed as reduction in cell viability at 0.12 uM after 6 to 72 hrs by MTT assay; format: functional, Cryptococcus bacillisporus
[25] = system: Cryptococcus gattii species complex; assay: Antifungal activity against Cryptococcus gattii L28/02 assessed as reduction in cell viability at 0.12 uM after 6 to 72 hrs by MTT assay; format: functional, Cryptococcus bacillisporus
Cryptococcus neoformans [26] = assay: Antifungal activity against Cryptococcus neoformans LMM820 assessed as reduction in cell viability at 0.12 uM after 6 to 72 hrs by MTT assay; format: functional
[27] = system: Cryptococcus gattii species complex; assay: Antifungal activity against Cryptococcus gattii LMM818 assessed as reduction in cell viability at 0.12 uM after 6 to 72 hrs by MTT assay; format: functional, Cryptococcus bacillisporus
Cryptococcus neoformans [28] = assay: Antifungal activity against Cryptococcus neoformans 96806 assessed as reduction in cell viability at 0.12 uM after 6 to 72 hrs by MTT assay; format: functional
Cryptococcus neoformans [29] = assay: Antifungal activity against Cryptococcus neoformans WP assessed as reduction in cell viability at 0.9 uM after 6 to 72 hrs by MTT assay; format: functional
Cryptococcus neoformans [30] = assay: Antifungal activity against Cryptococcus neoformans 28JF assessed as reduction in cell viability at 0.9 uM after 6 to 72 hrs by MTT assay; format: functional
Cryptococcus neoformans [31] = assay: Antifungal activity against Cryptococcus neoformans ATCC 28957 assessed as reduction in cell viability at 0.9 uM after 6 to 72 hrs by MTT assay; format: functional
Cryptococcus neoformans [32] = assay: Antifungal activity against Cryptococcus neoformans 96806 assessed as reduction in cell viability at 0.9 uM after 6 to 72 hrs by MTT assay; format: functional
Cryptococcus neoformans [33] = assay: Antifungal activity against Cryptococcus neoformans CN31 assessed as reduction in cell viability at 0.9 uM after 6 to 72 hrs by MTT assay; format: functional

Measured: Activity

OC(Cn1cncn1)(Cn1cncn1)c1ccc(F)cc1F [FLUCONAZOLE]
80%: [1] | [2] | Cryptococcus neoformans [3] | Cryptococcus neoformans [4] | Cryptococcus neoformans [5] | [6] | [7] | Cryptococcus neoformans [8] | Cryptococcus neoformans [9] | Cryptococcus neoformans [10] | Cryptococcus neoformans [11] | [12]

C(=N\Nc1nc(-c2ccccc2)cs1)/C1CCCCC1
90%: Cryptococcus neoformans [13] | Cryptococcus neoformans [14] | Cryptococcus neoformans [15] | Cryptococcus neoformans [16] | Cryptococcus neoformans [17] | Cryptococcus neoformans [18]

C[C@@H]1[C@H](O)[C@@H](C)/C=C/C=C/C=C/C=C/C=C/C=C/C=C/[C@H](O[C@@H]2O[C@H](C)[C@@H](O)[C@H](N)[C@@H]2O)C[C@@H]2O[C@](O)(C[C@@H](O)C[C@@H](O)[C@H](O)CC[C@@H](O)C[C@@H](O)CC(=O)O[C@H]1C)C[C@H](O)[C@H]2C(=O)O [AMPHOTERICIN B]
90%: [19] | Cryptococcus neoformans [20] | Cryptococcus neoformans [21] | Cryptococcus neoformans [22] | Cryptococcus neoformans [23] | [24] | [25] | Cryptococcus neoformans [26] | [27] | Cryptococcus neoformans [28]

COc1ccc(-c2csc(N/N=C(\C)CCO)n2)cc1
90%: Cryptococcus neoformans [29] | Cryptococcus neoformans [30] | Cryptococcus neoformans [31] | Cryptococcus neoformans [32] | Cryptococcus neoformans [33]
